Assay results as given in ChEMBL document CHEMBL1143935, “Synthesis and biological evaluation of novel dimiracetam derivatives useful for the treatment of neuropathic pain” (Bioorg Med Chem, 2008).
The source made the active and inactive calls.

Experiments:
Rattus norvegicus [1] = experiment: Analgesic activity against nerve injury-induced hyperalgesia in Sprague-Dawley rat assessed as increase in lesional paw pressure threshold at 10 mg/kg, po after 30 to 60 mins; assay type: functional, organism-based; parameters: dose 10 mg/kg
Outline: (§1)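 Male Sprague–Dawley rats (150–200 g) given a chronic constriction injury: loose ligatures on the right common sciatic nerve (Bennett–Xie), under chloral hydrate anaesthesia. Oral dosing. Analgesimeter paw pressure; withdrawal force in g recorded before and 30, 45, 60 min after dosing, cut-off 240 g. Rats below 40 g or above 75 g at baseline were excluded. Mean ± SEM, 6–11 rats; ANOVA with Fisher PLSD.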

Rattus norvegicus [2] = experiment: Antihyperalgesic activity in Sprague-Dawley rat assessed as lesioned paw pressure threshold at 10 ug/kg, icv after 60 mins; assay type: functional
Outline: (§2)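 Sciatic nerve-ligated (chronic constriction injury, Bennett–Xie) male Sprague–Dawley rats, 150–200 g, dosed i.c.v.; saline served as vehicle. Paw withdrawal threshold (g) of the lesioned paw was read by analgesimeter before dosing and at 30, 45 and 60 min, max force 240 g. Baseline outliers (<40 g, >75 g) were excluded. Mean ± SEM of 8–14 rats; ANOVA with Fisher PLSD.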

Rattus norvegicus [3] = experiment: Analgesic activity against nerve injury-induced hyperalgesia in Sprague-Dawley rat assessed as increase in lesional paw pressure threshold at 30 mg/kg, po after 30 to 60 mins; assay type: functional, organism-based; parameters: dose 30 mg/kg; outline: as §1
Rattus norvegicus [4] = experiment: Neurotoxicity in Sprague-Dawley rat assessed as behavioural impairment at 100 mg/kg, po by rotarod test; assay type: toxicity, organism-based; parameters: dose 100 mg/kg, route oral; conditions: in vivo
Outline: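 Rotarod motor incoordination test in male Sprague–Dawley rats: animals walk against the rotating drum for 30 s, and the readout is the number of falls in 30 s.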

Rattus norvegicus [5] = experiment: Analgesic activity against streptozotocin-induced hyperalgesia in Sprague-Dawley rat assessed as increase in paw mechanical threshold at 50 mg/kg, po; assay type: functional, organism-based; parameters: dose 50 mg/kg
Outline: (§3)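 Male Sprague–Dawley rats (150–200 g) were given streptozotocin 50 mg/kg ip and tested 21 days later. Oral dosing; paw pressure analgesimeter read as the force (g) at first struggling, before and at 30–60 min after dosing, cut-off 240 g. Rats below 40 g or above 75 g at baseline were excluded. Mean ± SEM, 9–10 rats; ANOVA with Fisher PLSD.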

Rattus norvegicus [6] = experiment: Analgesic activity against streptozotocin-induced hyperalgesia in Sprague-Dawley rat assessed as increase in paw mechanical threshold at 100 mg/kg, po; assay type: functional, organism-based; parameters: dose 100 mg/kg; outline: as §3
Rattus norvegicus [7] = experiment: Antihyperalgesic activity in Sprague-Dawley rat assessed as lesioned paw pressure threshold at 10 ug/kg, icv after 30 mins; assay type: functional; outline: as §2
Rattus norvegicus [8] = experiment: Antihyperalgesic activity in Sprague-Dawley rat assessed as lesioned paw pressure threshold at 10 ug/kg, icv after 45 mins; assay type: functional; outline: as §2
Rattus norvegicus [9] = experiment: Antihyperalgesic activity in Sprague-Dawley rat assessed as lesioned paw pressure threshold at 30 ug/kg, icv after 30 mins; assay type: functional; outline: as §2
Rattus norvegicus [10] = experiment: Antihyperalgesic activity in Sprague-Dawley rat assessed as lesioned paw pressure threshold at 30 ug/kg, icv after 45 mins; assay type: functional; outline: as §2
Rattus norvegicus [11] = experiment: Antihyperalgesic activity in Sprague-Dawley rat assessed as lesioned paw pressure threshold at 30 ug/kg, icv after 60 mins; assay type: functional; outline: as §2
Rattus norvegicus [12] = experiment: Antihyperalgesic activity in Sprague-Dawley rat assessed as lesioned paw pressure threshold at 500 ug/kg, icv after 45 mins; assay type: functional
Outline: (§4)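 Male Sprague–Dawley rats, 150–200 g, with right sciatic nerve chronic constriction injury (Bennett–Xie). Compound given i.c.v. and withdrawal threshold (g) on lesioned and contralateral paws measured with an analgesimeter before dosing and at 30, 45, 60 min. Pre-dose scores outside 40–75 g excluded; 240 g maximum force. 8–14 rats per group; ANOVA with Fisher's PLSD.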

Rattus norvegicus [13] = experiment: Antihyperalgesic activity in Sprague-Dawley rat assessed as lesioned paw pressure threshold at 500 ug/kg, icv after 60 mins; assay type: functional; outline: as §4
Rattus norvegicus [14] = experiment: Antihyperalgesic activity in Sprague-Dawley rat assessed as lesioned paw pressure threshold at 500 ug/kg, icv after 30 mins; assay type: functional; outline: as §4
Rattus norvegicus [15] = experiment: Antihyperalgesic activity in Sprague-Dawley rat assessed as lesioned paw pressure threshold at 100 ug/kg, icv after 60 mins; assay type: functional; outline: as §2
Rattus norvegicus [16] = experiment: Antihyperalgesic activity in Sprague-Dawley rat assessed as lesioned paw pressure threshold at 100 ug/kg, icv after 30 mins; assay type: functional; outline: as §2
Rattus norvegicus [17] = experiment: Antihyperalgesic activity in Sprague-Dawley rat assessed as lesioned paw pressure threshold at 100 ug/kg, icv after 45 mins; assay type: functional; outline: as §2
Rattus norvegicus [18] = species: Rattus norvegicus; experiment: Analgesic activity against streptozotocin-induced hyperalgesia in Sprague-Dawley rat assessed as increase in paw mechanical threshold; assay type: functional, organism-based
Outline: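 Male Sprague–Dawley rats, 150–200 g, given streptozotocin 50 mg/kg ip and tested 21 days later; compound given orally at 30–100 mg/kg, with non-diabetic controls. Paw pressure analgesimeter recorded force (g) causing first struggle before and 30, 45, 60 min after dosing; 240 g cutoff. Means of 9–10 rats; ANOVA with Fisher's PLSD.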

Rattus norvegicus [19] = experiment: Analgesic activity against nerve injury-induced hyperalgesia in Sprague-Dawley rat assessed as increase in lesional paw pressure threshold at 50 mg/kg, po after 30 to 60 mins; assay type: functional, organism-based; parameters: dose 50 mg/kg
Outline: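 Male Sprague–Dawley rats, 150–200 g, with chronic constriction injury (loose ligatures on right common sciatic nerve, chloral hydrate anaesthesia); oral dosing. Paw pressure analgesimeter measured withdrawal/first-struggle force (g) on lesioned and contralateral paws before and 30, 45, 60 min after dosing. Pre-dose scores below 40 g or above 75 g excluded; 240 g cutoff. Means of 6–11 rats; ANOVA with Fisher's PLSD.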

`Cc1ccc(N2C(=O)CN3C(=O)CCC32)cc1` (stereo not drawn) was tested, and the Activity (Rattus norvegicus [1]) was “inactive”, the Activity (Rattus norvegicus [2]) was 45.4 g and the Activity (Rattus norvegicus [3]) was “Active”. For the same compound, the Activity (Rattus norvegicus [4]) was “Non-toxic”, the Activity (Rattus norvegicus [5]) was “Active” and the Activity (Rattus norvegicus [6]) was “Active”. For the same compound, the Activity (Rattus norvegicus [7]) was 54 g and the Activity (Rattus norvegicus [8]) was 57.4 g.

For `NCC1(CC(=O)O)CCCCC1` [GABAPENTIN], the Activity (Rattus norvegicus [9]) was 46.3 g, the Activity (Rattus norvegicus [10]) was 43.5 g and the Activity (Rattus norvegicus [11]) was 46.1 g.

`CC[C@@H](C(N)=O)N1CCCC1=O` [LEVETIRACETAM] gave an Activity (Rattus norvegicus [12]) of 52.1, an Activity (Rattus norvegicus [13]) of 49.3 and an Activity (Rattus norvegicus [14]) of 51.8.

In the case of `Cc1cccc(N2C(=O)CN3C(=O)CCC32)c1` (stereo not drawn), the Activity (Rattus norvegicus [2]) is reported as 51.2 g, the Activity (Rattus norvegicus [7]) is reported as 59.3 g and the Activity (Rattus norvegicus [8]) is reported as 63.4 g.

`O=C1CCC2N1CC(=O)N2c1ccccc1` (stereo not drawn) gave an Activity (Rattus norvegicus [9]) of 51.7 g, an Activity (Rattus norvegicus [10]) of 52.7 g and an Activity (Rattus norvegicus [11]) of 53.3 g.

Work on `O=C1CN2C(=O)CCC2N1` (stereo not drawn) [DIMIRACETAM] yielded an Activity (Rattus norvegicus [15]) of 39.2 g, an Activity (Rattus norvegicus [16]) of 41 g and an Activity (Rattus norvegicus [17]) of 42.8 g.

`N#Cc1cccc(N2C(=O)CN3C(=O)CCC32)c1` (stereo not drawn) was tested, and the Activity (Rattus norvegicus [18]) was “Dose-dependent effect”, the Activity (Rattus norvegicus [4]) was “Non-toxic” and the Activity (Rattus norvegicus [9]) was 49.7 g. The Activity (Rattus norvegicus [10]) was 55.4 g, the Activity (Rattus norvegicus [11]) was 46.8 g and the Activity (Rattus norvegicus [19]) was “Active”.

`Cc1cccc(C)c1NC(=O)CN1CCCC1=O` [NEFIRACETAM] gave an Activity (Rattus norvegicus [9]) of 46.7 g, an Activity (Rattus norvegicus [10]) of 49.5 g and an Activity (Rattus norvegicus [11]) of 47.6 g.

Work on `Cc1ccccc1N1C(=O)CN2C(=O)CCC21` (stereo not drawn) yielded an Activity (Rattus norvegicus [9]) of 46.7 g, an Activity (Rattus norvegicus [10]) of 55.3 g and an Activity (Rattus norvegicus [11]) of 54.8 g.

In the case of `N#Cc1ccc(N2C(=O)CN3C(=O)CCC32)cc1` (stereo not drawn), the Activity (Rattus norvegicus [18]) is reported as “Dose-dependent effect”, the Activity (Rattus norvegicus [2]) is reported as 58.2 g and the Activity (Rattus norvegicus [7]) is reported as 59.4 g. For the same compound, the Activity (Rattus norvegicus [8]) was 55.3 g and the Activity (Rattus norvegicus [19]) was “Active”.

In the case of `CC(C)c1cccc(N2C(=O)CN3C(=O)CCC32)c1` (stereo not drawn), the Activity (Rattus norvegicus [9]) is reported as 48.5 g, the Activity (Rattus norvegicus [10]) is reported as 43.7 g and the Activity (Rattus norvegicus [11]) is reported as 42.5 g.
